High-throughput results deposited in PubChem by Broad Institute.
FGF22 binding-1 = binders of human FGF22 protein, primary screen, FGF22 synaptogenesis inhibitor project, biophysical, thermal shift, single point | Fibroblast growth factor 22 (Homo sapiens), Q9HCT0 | recombinant FGF22 thermal shift, SYPRO orange fluorescence; percent of sucrose octasulfate shift, DMSO zero | activity (Tm shift, normalised), % at 9.99 µM | 340,000 compounds, 1.5% hits;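 active means mean Tm shift, scaled 0 neutral to 100 positive control, at about 1.3% or above, every replicate too, limit read from the data; inconclusive means no clear call, values can overlap the other calls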
Target sequence (Q9HCT0 whole entry, looked up): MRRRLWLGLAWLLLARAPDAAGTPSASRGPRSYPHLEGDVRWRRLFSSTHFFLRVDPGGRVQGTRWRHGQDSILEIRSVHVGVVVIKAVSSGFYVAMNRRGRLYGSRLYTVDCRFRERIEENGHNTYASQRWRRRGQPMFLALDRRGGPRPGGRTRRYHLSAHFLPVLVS
C2C12 statin = suppressors of statin myotoxicity in C2C12 myotubes, primary screen, cell-based, single point, plate reader. C2C12 myotubes + simvastatin, ATP luminescence, 48 h; scaled: DMSO 0, geranylgeraniol control 100. rescue of ATP level, % at 7.49 µM. 330,000 compounds, 0.78% hits;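 active means mean ATP rescue above about 67%, or every replicate alone reaching that limit, limit read from the data, passing the limit was not always enough; inconclusive means no clear call, values can overlap the other calls; inactive means mean under the limit and some replicate under it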;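 further: myotubes were challenged with 10 µM simvastatin during compound exposure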
E-selectin induc = E-selectin induction in HUVECs, primary screen, imaging, HUVEC, immunofluorescence imaging, single point | normalized: neutral wells 0, TNF-alpha wells 100 | activation, % at 7.58 µM | 260,000 compounds, 0.37% hits | AID 686992, 2013;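 active means mean E-selectin-positive cell signal at least 10% of the positive control, reached in at least 60% of replicates, without over 20% cell loss; inconclusive means no rule given, readout overlaps actives, possibly toxicity-flagged; inactive means the rest, including those meeting only one limit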
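System: HUVEC / Compound: single concentration / Signal: immunofluorescence imaging / Read-out: percent E-selectin-positive cells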
DENV2 CPE rescue = inhibitors of DENV2 cytopathic effect, primary screen, cell-based, plate reader, single concentration; DENV2-infected cells, cytopathic effect rescue; CPE inhibition, % at 9.99 µM; 350,000 compounds, 1.7% hits; AID 651640, 2012; in the data active means CPE inhibition above about 20%, passing the limit was not always enough; inconclusive means no clear call, values can overlap the other calls; tested in BHK-21 cells;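 further: 0% = median of neutral control wells and 100% = median of positive control wells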
PglD inh = C. jejuni PglD acetyltransferase inhibitors, primary screen, biochemical, DTNB colorimetric, single point; UDP-N-acetylbacillosamine N-acetyltransferase PglD (Campylobacter jejuni); purified PglD enzyme, DTNB colorimetric CoA detection; inhibition, % at 12.5 µM; 360,000 compounds, 0.098% hits; AID 602405, 2012; in the data active means inhibition above about 16%, passing the limit was not always enough; inconclusive means no clear call, values can overlap the other calls
Xi reactivation = activators of inactive X chromosome reactivation, primary screen, imaging, XiGFP fibroblasts, GFP high-content imaging, set 2; XiGFP mouse fibroblasts, % GFP-positive cells imaging, 3 d; cells co-treated with 5-aza-dC sensitizer; scaled so ellipticine positive control = 100%; activation, % at 7.58 µM; 360,000 compounds, 0.055% hits; AID 743238, 2013;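 active means mean normalized replicate activation at least 10% and every replicate at or above 10%; inconclusive means only one of the two criteria met; inactive means mean below 10% and not all replicates reach 10%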;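 further: 0% = median of on-plate neutral control wells and 100% = ellipticine 6 µM median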
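Assay system – SV40-immortalized XiGFP fibroblast cells, line 68-5-11 · Buffer or medium – DMEM supplemented with 5-aza-dC as sensitizing agent · Dosing – one concentration, pinned · Benchmarks – positive control ellipticine, 6 µM final · Times – 3 days compound exposure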
FGF22 binding-2 = binders of human FGF22 protein, dose response, FGF22 synaptogenesis inhibitor project, biophysical, thermal shift, cherry-pick retest. shares compounds with FGF22 binding-1. recombinant FGF22 thermal shift, SYPRO orange fluorescence. thermal shift activity, °C (ΔTm) at 38 µM. 1,000 compounds, 2% hits;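 active means fitted rise in melting shift crosses a set limit at or below the top valid dose tested; inconclusive means flat fit at mid-level activity, or a poor quality fit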
FGF22 TSA DP = binders of human FGF22 protein, dose response, FGF22 synaptogenesis inhibitor project, biophysical, thermal shift, dry powder; shares compounds with FGF22 binding-1; Tm shift (activity), % at 38 µM; 50 tested, under 10 active; Thermal shift assay, SYPRO orange, melting temperature shift;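 active means compounds whose fitted dose curve of melting temperature shift rises past a set threshold within the tested doses; inconclusive means flat curve at moderate activity, or poor curve fit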
SYPRO no-protein = compound-only thermal shift signal without protein, dose response, artefact control for FGF22 binder project, biochemical, cherry-picked samples, RT-PCR instrument | shares compounds with FGF22 binding-1 | compound-only SYPRO orange thermal shift counter-screen, no protein | AC50, µM (top dose mostly 38 µM) | 1,000 compounds, 2% hits;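 active means rising signal whose fitted curve reaches the 0.54 level within the top valid dose, showing a melting point, actives reach about 13 µM in these data; inactive means the rest, including activity in the opposite direction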; further: value is where the raw curve crosses a fixed level and not half-maximal
Starred values were filed as active, the others as inactive; i = inactive; ? = inconclusive; . = no result shown; ! = repeats disagree; [ ] = another dose, or the depositor's remark. Only some compounds are listed: those with a hit (about 3.3% of all), similar ones and a draw of the others.

SMILES | FGF22 binding-1 | C2C12 statin | E-selectin induc | DENV2 CPE rescue | PglD inh | Xi reactivation | FGF22 binding-2 | SYPRO no-protein | others
C[C@@H]1CN([C@@H](C)CO)C(=O)c2cccc(NC(=O)Nc3ccccc3)c2O[C@@H]1CN(C)Cc1ccc(C(=O)Nc2ccccc2N)cc1 | -1 | -115 | 5 | 4 | -3 | -1 | . | .
Nc1nonc1-n1nnc(C(=O)N/N=C/c2cccnc2)c1CSc1ccc(Cl)cc1 | 2.7* | 5 | . | 5 | 1 | 0 | -0.012 | i
CC(C)C(NC(=O)c1ccc(C(C)(C)C)cc1)C(=O)NCc1ccccn1 (configuration not stated) | 0 | 5 | -1 | 5 | 0 | 1 | . | .
O=C(O)c1ccc(NC(=O)c2cccc(S(=O)(=O)Nc3ccc(C(=O)O)cc3)c2)cc1 | 2.1* | -10 | 0 | 7 | 2 | 0 | 0.22 | i
C[C@H](CO)N1C[C@H](C)[C@@H](CN(C)Cc2ccncc2)Oc2ccc(NC(=O)CCN3CCOCC3)cc2C1=O | 0 | -7 | 2 | 0 | -5 | 0 | . | .
O=[N+]([O-])c1ccc2nc(-c3ccc(Cl)cc3)[nH]c2c1 | 1.8* | . | . | 12 | . | 0 | 0.059 | i
C[C@H](CO)N1C[C@H](C)[C@H](CN(C)C(=O)Nc2ccc3c(c2)OCO3)Oc2cc(C3=CCCC3)ccc2S1(=O)=O | 1.8* | 64 | 1 | 12 | 0 | 0 | -0.49 | i
CNC[C@H]1Oc2ccc(NC(=O)C3CCCCC3)cc2C(=O)N([C@@H](C)CO)C[C@H]1C | 1.2* | -3 | 0 | -5 | -4 | -1 | 0.17[42 µM] | i
C/C=C(/C)C(=O)Nc1cccc(C2=NOC3(C2)C[C@H](C(N)=O)N(C(=O)c2ccccc2)C3)c1 (some centres not stated) | 0 | 3 | 0 | 15 | 3 | 0 | . | .
O=C(C[C@H]1CC[C@H]2[C@@H](COC[C@H](O)CN2CC2CCOCC2)O1)NCC1CCCCC1 | 2.4* | 16 | 0 | 14 | 0 | 0 | -0.021[42 µM] | i
CCCCOc1ccc(CSC(CC(=O)O)C(=O)O)cc1 (configuration not stated) | . | . | . | . | -1 | . | . | .
Cc1nn(C)cc1NC(=O)C[C@H]1CC[C@@H]2[C@@H](COc3ccc(NC(=O)NC(C)C)cc3C(=O)N2C)O1 | 1.6* | 9 | 0 | 6 | 2 | 0 | 0.039 | i
O=C(c1cccc(Oc2ccccc2)c1)N1CCOCC1 | 0 | -4 | 1 | -3 | 2 | 0 | . | .
Cc1cc(-c2nnc3n2N=C(c2ccccc2Br)CS3)n[nH]1 | 0 | . | 3 | -3 | . | 0 | . | .
CCOC(=O)c1c(C)[nH]c(C)c1C(=O)COC(=O)/C=C/c1ccccc1[N+](=O)[O-] | 2.0* | -6 | -2 | ? | -3 | 0 | -0.03 | i
O=C(CCN1CCCCC1)N[C@@H]1CC[C@H](CCNS(=O)(=O)c2ccc(F)cc2)O[C@H]1CO | 1.7* | 4 | 1 | -1 | 2 | 2 | -0.19 | i
CN1[C@@H]2c3ccc(-c4cccc(F)c4)c(=O)n3C[C@H]1[C@H](CO)[C@H]2C(=O)Nc1nccs1 | 0 | 19 | 0 | 0 | -1 | 0 | . | .
CCC(=O)N(C)C[C@@H]1Oc2ncc(-c3ccccc3OC)cc2C(=O)N([C@H](C)CO)C[C@H]1C | 0 | 19 | 0 | -11 | 2 | 0 | . | .
Cc1noc(C)c1S(=O)(=O)Nc1ccc2c(c1)C(=O)N([C@H](C)CO)C[C@@H](C)[C@@H](CN(C)S(=O)(=O)c1cccs1)OCCCC[C@@H](C)O2 | 0 | -73 | . | -6 | -9 | 0 | . | .
CSc1ccc(C(=O)NCC2CCN(C(=O)C(=O)c3cc4ccccc4o3)CC2)cc1 | 1.5* | . | 0 | 5 | . | 0 | -0.037 | i
O=[N+]([O-])c1ccc2oc(/C=C/c3ccc(O)cc3)nc2c1 | 1.8* | 10 | 1 | 1 | -2 | 0 | 0.074 | i
COc1ccc(S(=O)(=O)Nc2cc3c4c(c2)CCN4C(=O)CC3)cc1OC | 12* | 2 | 7 | 1 | 10 | 0 | -0.008 | i
Cn1ncc2c(Nc3ccc(Cl)c(Cl)c3)ncnc21 | 9.1* | 3 | . | -5 | -3 | 0 | 0.15 | i
CNC(=S)N(Cc1ccc(OC)cc1)C1CC(=O)N(c2ccc(C(=O)OC)cc2)C1=O (configuration not stated) | 2.2* | . | 3 | ? | . | 0 | -0.043 | i
O=C(CC(=O)c1ccccc1)Nc1cccc([N+](=O)[O-])c1 | 1.8* | . | 0 | -5 | 7 | 0 | 0.11 | i
CCC(=O)N1C[C@H](C)[C@H](OC)CN(C)C(=O)c2ccc(NC(=O)c3ccccc3)cc2OC[C@@H]1C | 0 | -16 | 0 | 3 | -1 | 0 | . | .
Cc1[nH]c2ccccc2c1N=Nc1cc(C(=O)O)cc(C(=O)O)c1 | 1.5* | 2 | 7 | -4 | 4 | 0 | 0.056 | i
Cc1ccc(S(=O)(=O)N2[C@@H](c3ccc(Cl)cc3)C(C(=O)O)=C[C@H]2CC2CCCC2)cc1 | 1 | 5 | 0 | -3 | 4 | 0 | . | .
COc1cc2nc(Nc3ccc(C)c(Cl)c3)nc(N)c2cc1OC | 0 | -26 | 0 | 4 | 5 | 0 | . | .
COc1ccc(N(C)S(=O)(=O)c2cccc(C(=O)Nc3ccc(N4CCOCC4)cc3)c2)cc1 | 2.3* | -9 | -1 | 9 | 2 | 0 | 0.12 | i
